Measured values reported in the EternaBench riboswitch data.

System: MS2 coat protein
Test: apparent Kd, MS2 coat protein; higher = weaker binding; RNA-MaP array; FMN 200 µM where present
Procedure, shortened: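 The apparent Kd comes from binding curves fitted cluster by cluster, filtered, and summarised as a median. Those curves followed SNAP-549-labelled MS2 coat protein from 0.7 or 1.5 nM, doubling to 3 µM, on Illumina sequencing-chip clusters where stalled E. coli RNA polymerase had transcribed the designs, without and then with constant ligand. The buffer was 100 mM Tris-HCl pH 7.5, 80 mM KCl, 4 mM MgCl2, BSA, DTT, yeast tRNA and Tween-20, and green signal was normalised to red-channel RNA signal and control-cluster median Fmax.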

[1] = designed as: ON switch for flavin mononucleotide, no ligand
[2] = ligand present: flavin mononucleotide, designed as: ON switch for flavin mononucleotide
[3] = designed as: OFF switch for flavin mononucleotide, no ligand
[4] = ligand present: flavin mononucleotide, designed as: OFF switch for flavin mononucleotide

Sequence	apparent Kd [1] [nM]	apparent Kd [2] [nM]	apparent Kd [3] [nM]	apparent Kd [4] [nM]
GCCAUCACAUGAGGAUAUGCUCCCGUUUCGGGAGCAGAAGGCGUGUCAUAAGACAUGAGGAUCACCCAUGUAGCUAAGAUGGCA	321	12.6		
GCCAUCGCAUGAGGAUAUGCUCCGGUUUCCGGAGCAGAAGGCAUGUAAUAAGACAUGAGGAUCACCCAUGUAGUUAAGAUGGCA	7.11	5.55		
GCCAUCGCAUGAGGAUAUGCUCCGGUUUCCGGAGCAGAAGGCAUGUCAUAAGACAUGAGGAUCACCCAUGUAGUUAAGAUGGCA	715	33.6		
GCCAUCGCAUGAGGAUAUGCUCCGGUUUCCGGAGCAGAAGGCAUGUGAUAACACAUGAGGAUCACCCAUGUAGUUAAGAUGGCA	5.51	4.62		
GCCAUCGCAUGAGGAUAUGGCACCGUUUCGGUGCCAGAAGGCAUGUCAAAUGACAUGAGGAUCACCCAUGUAGUUAAGAUGGCC	157	13		
GCCAUCGCAUGAGGAUAUGGCACCGUUUCGGUGCCAGAAGGCAUGUCAUAAGACAUGAGGAUCACCCAUGUAGUUAAGAUGGCA	741	47.6		
GCCAUCGUAUGAGGAUAUGGCACCGAAACGGUGCCAGAAGGCAUGUCAAUAGACAUGAGGAUCACCCAUGUGUUAUCGAUGGCA	379	36.5		
GCCAUCGUAUGAGGAUAUGGCACCGAACCGGUGCCAGAAGGCAUGUCAAUAGACAUGAGGAUCACCCAUGUGUUAUCGAUGGCA	147	13.1		
GCCAUUUAUGUAGGAUAUGCGAGGCGAGCCUGAGCAGAAGGACAUGAGGAUCACCCAUGUAUUGCGGUUUAUGUUCAGAUCGCU			16.1	18.3
GCCCUCUCUGAGGAUAUUAUCUGGUUCGAUUGAUAAGAAGGCAGUACAUGAGGAUCACCCAUGUGGUUCGUUUG			109	303
GCCGAAUGAACAUGAGGAUCACCCAUGUACAGGAAACUGAAUGAGGAUAUCCAUAGCAAAGCUAUGGAGAAGGCAUGGGUCGGC	465	99.7		
GCCGAUUAAGUGAGGAUAUACCUAUGGAUACAUAGGUAGAAGGCACAUGAGGAUCACCCAUGUUCCUCAUCGGC			16.8	132
GCCGGCUAAUGAGGAUAUGGCACCUUAUUGGUGCCAGAAGGCAUGUCAAUUGACAUGAGGAUCACCCAUGUAUUAUAGUUGGCG	422	115		
GCCGUGUUAGGAUAUUAAAGACCUGCGCCAAACGCAGGAAGUAAGAAGGAACAUGAGGAUCACCCAUGUGUCCG			17.2	14.5
GCCUCACAUGAGGAUCACCCAUGUCAGGAUAUAGGAGGCGGUAGAAAUCCUACCGCCGCUAGAAGGGACUGGCA			42.8	90.7
GCCUCACAUGAGGAUCACCCAUGUCAGGAUAUCUCAGCCUCACAUCAAACAAGGCUUCAGAGAAGGGACGUAAA			37.4	77.4
GCCUCAGAAUUAAUUGUGAGAAGCAGAAGGCUAUAUCUUAUGUUAAACAUGAGGAUCACCCAUGUAGAGGAUAUGCUAUUACAG			7.68	17.7
GCCUGGACAGAGAAGGGCUACUCCAACCACAUGAGGAUCACCCAUGUUAGCAGGAUAUCUGGCAGGGCAUCCUCAAUUAUUAAA	91.6	19.8		
GCCUUAUCCGUCAGGAUAUACAGCUGUUAGUUGUUGUAGAAGGGACAUGAGGAUCACCCAUGUACGUACCAUUG			19.2	22.2
GCGAAGGGAGGAUAUCCGCGCGCGCACAUGAGGAUCACCCAUGUGCGCGCGCGCGCGCGCGGAGAAGGCCCGGUGC			16.4	13.4
GCGAGCAUACAGAAGGGAUCGUCGUAGCGGCUGUCAGGAUAUGUAGCUUGGCCUAAACAUGAGGAUCACCCAUGUAUAAUGCUA	175	21		
GCGAGCGUACUUGCAACAUGAGGAUCACCCAUGUUAACUGGACAGGAUAUGGUACCGUUUCGGUACCAGAAGGGUUCACUCAUG	137	250		
GCGCUUAUACAGAAGGCCAUAUACAUGAGGAUCACCCAUGUCGAAUCUUGGAGGAUAUGUUAUUAAUUACACGCAGAUGAGCGC	15.8	6.19		
GCGGAUCUAGGAUAUACAUGAGGAUCACCCAUGUAAACUCUCUUGGAUGACUACUAUUGUAGAAGGAGAUAAGC			25.4	41
GCGGUACAUGAGGAUCACCCAUGUCAGGAUAUCCGCUGUUUGUUGAUUAGCAGGCGGUGGAGAAGGGACUUCGC			36.6	36
GCGGUAUUGUAAGGAUAUACUCUGUGAUGAAGAGUAGAAGGUACUUACAUGAGGAUCACCCAUGUUUAACGUGAAAAUAACCGC	47	22.6		
GCGGUAUUGUAAGGAUAUACUCUGUGAUGAAGAGUAGAAGGUACUUACAUGAGGAUCACCCAUGUUUAACGUGAAAAUUACCGC	26.5	16.7		
GCGUAACAUGAGGAUCACCCAUGUGCCCGAGAAUUCGGGCCGAGAAGGGUGACCGGACGUAUGGCACAGGAUAUCGACGUUUUG	33.6	48.4		

Sequence	apparent Kd [1] [nM]	apparent Kd [2] [nM]	apparent Kd [3] [nM]	apparent Kd [4] [nM]
GCGUAGUUCUAGAAGGUGCUAGCGAUAAGCUAGCAAGGAUAUAGACAUGAGGAUCACCCAUGUCUUUGUGACAUCGACAUACGC			5.62	7.03
GCGUAUUUAAUAUUUAUAUAAUUGUCAGAAGGUGAAAAGACGACAUGAGGAUCACCCAUGUAAUUCAAGGAUAUGAUUAAGCGC	30.7	15.8		
GCGUCACAAUUAGAACCAAUACGAACAUGAGGAUCACCCAUGUAGGAUAUGCUAGAAGUUGAGUUGCAGAAGGACAUAUAACGC			12	10.9
GCGUGACAUGAGGAUCACCCAUGUGAGGAUAUCUGGAUAAUCUUUAUUUUAGAUAUCCAGAGAAGGCACAUGCU			162	117
GCGUGCGAUAGGACGUCUGAGGGCAGAAGGCACAUGAGGAUCACCCAUGUAACGAUCUCUUCAAGUGAGGAUAUGUGCUCAUUG			29.7	114
GCGUGGAAUACAGGAUAUGUUGUACAAUAAUCUUUGAGGCAUUGAGAUUAUACAGAAGGGUAAACAUGAGGAUCACCCAUGUAA			31	25.1
GCGUGGUUCUAGAAGGUGCUAGCGAUAAGCUAGCAAGGAUAUAGACAUGAGGAUCACCCAUGUCUUAAUGAAAUGGACACACGC			5.3	4.85
GCGUUGAACGAGAAGGCCAAUACAUGAGGAUCACCCAUGUAGUGAAGUAUUGGAGGAUAUCGAUCGGCGUCUCAUGAGCAACGC			7.49	19.6
GCGUUGAACGAGAAGGCCAAUACAUGAGGAUCACCCAUGUUAAGAUGUUUUGGAGGAUAUCGAUCGUCGUCUCAUGAGCAACGC			5.3	6.24
GCGUUGAACGAGAAGGCCAAUACAUGAGGAUCACCCAUGUUAAGUUGUUUUGGAGGAUAUCGAACGCAUUCAAUAUUGCAACGC			6.65	5.84
GCUAAGCGAAUUAAGAUGAAUAGAACAUGAGGAUCACCCAUGUAGGAUAUGCUACACAAAGUGUAGCAGAAGGACAAGCUUAGC			20.2	25.4
GCUAGAUUUGCAGGAUAUUGUAAUUUAUUAUUUCAAGAAGGGCAUUACAUGAGGAUCACCCAUGUCAUCCUAUGGUUUACUAGC			9.57	23.1
GCUAGGAAUGUCAGGAUAUGCAGAACCUUGGUUCUGCAGAAGGGACAUGAGGAUCACCCAUGUGCUAACCUAGC			29.6	113
GCUAGUAUUGCAGGAUAUUGUAAUUUAUUAUUUCAAGAAGGGCAUUACAUGAGGAUCACCCAUGUCAUCCUAUGGUUUACUAGC			9.2	19.9
GCUAUAGCGGAGGAUAUCCCGAAAAGAAGUUUAGGAGAAGGCCGCACAUGAGGAUCACCCAUGUGAGUCCGCAA			22.7	119
GCUAUUGAUGUAGGAUAUGAUAUAGAAACUAUGUCAGAAGGACAUGAGGAUCACCCAUGUCAAUGGAUGGAGAGAAGAGAUGGC			28	30.7
GCUCUACAUGAGGAUCACCCAUGUUCGGACGCACGAGGAUAUGCAUGGGCGAAAGCUGGUGCAGAAGGCGUGGGAC	209	33.4		
GCUCUAUGCGAGAAGGCGUGAAACAUGAGGAUCACCCAUGUCAGAGAUAUGAGGAUAUUGCAUAGAGCAAAAGACGGAAACGUC	12.2	5.02		
GCUCUAUGCUAGAAGGCGUGAAACAUGAGGAUCACCCAUGUCAGAGAAAUGAGGAUAUAGCAUAGAGCAAAAGACGGAAACGUC	11.1	5.61		
GCUCUGUCAGGAUAUCAGGCUGACGGAACUUGGCUGUUAGAUGAGAAGGGACAUGAGGAUCACCCAUGUAAAAU			33.8	34.8
GCUGAAUGAACAUGAGGAUCACCCAUGUACAGGAAACUGAAUGAGGAUAUCCAUAGCAAAGCUAUGGAGAAGGCAUGGGUCAGC	338	94		
GCUGACGAUGUAGGAUAUCUCGACGAUAAGUCGAGAGAAGGACAUGAGGAUCACCCAUGUACUCAAACGUCAGCGAGGAAACUC			18.7	27.6
GCUGCAUAGGCAGGAUAUGCAAAAAACGAUGCAAAGCAUCGAAAAAAAACAUGAGGAUCACCCAUGUAGAAGGGCCUGUGCAGU			22.6	20.8
GCUGCAUGCAGAGGAUAUAUAACAUGAGGAUCACCCAUGUAAAAUAUAUGGAUAAACCAGAUAGUAUAGAAGGCUGCAUGCAGC			22.9	19.1
GCUGCGCGAGGAUAUGCGGUUUGCGCUGUGGCCCGUGGCGUACAUGAGGAUCACCCAUGUAGAAGGCGUGCGGG			11.6	12.1
GCUGCGCGAGGAUAUGCGGUUUGUGCUUUGGGCCCUGGCGUACAUGAGGAUCACCCAUGUAGAAGGCGUGUGGG			43.6	38.4
GCUGCGUAUGAGAAGGCGAUCAUGAAACAUGAUCGAGGAUAUCAUGUUUACAUGAGGAUCACCCAUGUAUGGGUAUAAUGCAGC	335	18.1		
